Laboratory results as given in ChEMBL document CHEMBL1212764, “Antimicrobial resistance in Haemophilus influenzae respiratory tract isolates in Korea: results of a nationwide acute respiratory infections surveillance” (2010).
Converted amounts (≈) assume the structure as drawn.

Assays:
Type in all cases: functional
Haemophilus influenzae [1] = assay: Antimicrobial activity against Haemophilus influenzae isolate by broth microdilution method
Procedure, shortened: (§1)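 Broth microdilution MIC in freshly prepared Haemophilus test medium per 2008 CLSI guidelines; H. influenzae ATCC 49247 and ATCC 49766 as control strains. Isolates from outpatient nasal aspirates (no prior antibiotics), cultured on blood agar with S. aureus streak and chocolate agar. PBP3 substitutions deduced from ftsI sequencing against the Rd strain; β-lactamase genes (TEM-1, ROB-1) detected by PCR.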

Haemophilus influenzae [2] = assay: Antimicrobial activity against beta-lactamase-negative, ampicillin-sensitive Haemophilus influenzae by broth microdilution method; procedure, shortened: as §1
Haemophilus influenzae [3] = assay: Antimicrobial activity against Beta-lactamase-positive, ampicillin-resistant Haemophilus influenzae by broth microdilution method; procedure, shortened: as §1
Haemophilus influenzae [4] = assay: Antimicrobial activity against Beta-lactamase-negative, ampicillin-resistant Haemophilus influenzae by broth microdilution method; procedure, shortened: as §1
Haemophilus influenzae [5] = assay: Antimicrobial activity against Beta-lactamase-positive, ampicillin-cluvulanate-resistant Haemophilus influenzae by broth microdilution method; procedure, shortened: as §1
Haemophilus influenzae [6] = assay: Antimicrobial activity against Beta-lactamase-negative, ampicillin-resistant Haemophilus influenzae with Asp350Asn, Ser357Asp, Met377Ile, Ser385Thr, Arg517His substitutions in penicillin-binding protein 3 by broth microdilution method; procedure, shortened: as §1
Haemophilus influenzae [7] = assay: Antimicrobial activity against Beta-lactamase-negative, ampicillin-resistant Haemophilus influenzae with Gly490Glu, Asn526Lys substitutions in penicillin-binding protein 3 by broth microdilution method; procedure, shortened: as §1
Haemophilus influenzae [8] = assay: Antimicrobial activity against Beta-lactamase-negative, ampicillin-resistant Haemophilus influenzae with Asp350Asn, Met377Ile, Asn526Lys substitutions in penicillin-binding protein 3 by broth microdilution method; procedure, shortened: as §1
Haemophilus influenzae [9] = assay: Antimicrobial activity against Beta-lactamase-negative, ampicillin-resistant Haemophilus influenzae with Asp350Asn, Met377Ile, Gly490Glu, Asn526Lys substitutions in penicillin-binding protein 3 by broth microdilution method; procedure, shortened: as §1
Haemophilus influenzae [10] = assay: Antimicrobial activity against Beta-lactamase-negative, ampicillin-resistant Haemophilus influenzae with Ala502Val, Asn526Lys substitutions in penicillin-binding protein 3 by broth microdilution method; procedure, shortened: as §1
Haemophilus influenzae [11] = assay: Antimicrobial activity against Beta-lactamase-negative, ampicillin-resistant Haemophilus influenzae with Asp350Asn, Met377Ile, Ala502Val, Asn526Lys substitutions in penicillin-binding protein 3 by broth microdilution method; procedure, shortened: as §1
Haemophilus influenzae [12] = assay: Antimicrobial activity against Beta-lactamase-negative, ampicillin-resistant Haemophilus influenzae with Asp350Asn, Met377Ile, Gly490Glu, Ala502Val, Asn526Lys substitutions in penicillin-binding protein 3 by broth microdilution method; procedure, shortened: as §1
Haemophilus influenzae [13] = assay: Antimicrobial activity against Beta-lactamase-negative, ampicillin-resistant Haemophilus influenzae with Ser311Pro, Ala502Thr, Asn526Lys substitutions in penicillin-binding protein 3 by broth microdilution method; procedure, shortened: as §1
Haemophilus influenzae [14] = assay: Antimicrobial activity against Beta-lactamase-negative, ampicillin-resistant Haemophilus influenzae with Ile449Val, Ala502Thr, Asn526Lys substitutions in penicillin-binding protein 3 by broth microdilution method; procedure, shortened: as §1
Haemophilus influenzae [15] = assay: Antimicrobial activity against Beta-lactamase-negative, ampicillin-resistant Haemophilus influenzae with Asp350Asn, Ser357Asp, Met377Ile, Ser385Thr, Ala502Thr, Asn526Lys substitutions in penicillin-binding protein 3 by broth microdilution method; procedure, shortened: as §1
Haemophilus influenzae [16] = assay: Antimicrobial activity against Beta-lactamase-negative, ampicillin-resistant Haemophilus influenzae with Asp350Asn, Ser357Asp, Ser385Thr, Leu389Phe, Ala502Thr, Asn526Lys substitutions in penicillin-binding protein 3 by broth microdilution method; procedure, shortened: as §1
Haemophilus influenzae [17] = assay: Antimicrobial activity against Beta-lactamase-negative, ampicillin-resistant Haemophilus influenzae with Ile449Val, Asn526Lys substitutions in penicillin-binding protein 3 by broth microdilution method; conditions: Haemophilus influenzae; read-out: MIC; procedure, shortened: as §1
Haemophilus influenzae [18] = assay: Antimicrobial activity against Beta-lactamase-negative, ampicillin-resistant Haemophilus influenzae with Asp350Asn, Ser357Asp, Met377Ile, Ser385Thr, Leu389Phe, substitutions in penicillin-binding protein 3 by broth microdilution method; procedure, shortened: as §1
Haemophilus influenzae [19] = assay: Antimicrobial activity against Beta-lactamase-negative, ampicillin-resistant Haemophilus influenzae with penicillin-binding protein 3 by broth microdilution method; procedure, shortened: as §1
Haemophilus influenzae [20] = assay: Antimicrobial activity against Beta-lactamase-positive, ampicillin-cluvulanate-resistant Haemophilus influenzae with Asp350Asn, Ser357Asp, Met377Ile, Ser385Thr, Arg517His substitutions in penicillin-binding protein 3 by broth microdilution method; procedure, shortened: as §1
Haemophilus influenzae [21] = assay: Antimicrobial activity against Beta-lactamase-positive, ampicillin-cluvulanate-resistant Haemophilus influenzae with Asp350Asn, Met377Ile, Asn526Lys substitutions in penicillin-binding protein 3 by broth microdilution method; procedure, shortened: as §1
Haemophilus influenzae [22] = assay: Antimicrobial activity against Beta-lactamase-positive, ampicillin-cluvulanate-resistant Haemophilus influenzae with Asp350Asn, Met377Ile, Ser385Thr, Asn526Lys substitutions in penicillin-binding protein 3 by broth microdilution method; procedure, shortened: as §1
Haemophilus influenzae [23] = assay: Antimicrobial activity against Beta-lactamase-positive, ampicillin-cluvulanate-resistant Haemophilus influenzae with Asp350Asn, Met377Ile, Ala502Val, Asn526Lys substitutions in penicillin-binding protein 3 by broth microdilution method; procedure, shortened: as §1
Haemophilus influenzae [24] = assay: Antimicrobial activity against Beta-lactamase-positive, ampicillin-cluvulanate-resistant Haemophilus influenzae with Ala502Val, Asn526Lys substitutions in penicillin-binding protein 3 by broth microdilution method; procedure, shortened: as §1
Haemophilus influenzae [25] = assay: Antimicrobial activity against Beta-lactamase-positive, ampicillin-cluvulanate-resistant Haemophilus influenzae with Asp350Asn, Met377Ile, Gly490Glu, Ala502Val, Asn526Lys substitutions in penicillin-binding protein 3 by broth microdilution method; procedure, shortened: as §1
Haemophilus influenzae [26] = assay: Antimicrobial activity against Beta-lactamase-positive, ampicillin-cluvulanate-resistant Haemophilus influenzae with Ala368Thr, Ala502Thr, Asn526Lys substitutions in penicillin-binding protein 3 by broth microdilution method; procedure, shortened: as §1
Haemophilus influenzae [27] = assay: Antimicrobial activity against Beta-lactamase-positive, ampicillin-cluvulanate-resistant Haemophilus influenzae with Asp350Asn, Ser357Asp, Ala437Ser, Ala502Thr, Asn526Lys substitutions in penicillin-binding protein 3 by broth microdilution method; procedure, shortened: as §1
Haemophilus influenzae [28] = assay: Antimicrobial activity against Beta-lactamase-positive, ampicillin-cluvulanate-resistant Haemophilus influenzae with Asp350Asn, Ala502Thr, Asn526Lys substitutions in penicillin-binding protein 3 by broth microdilution method; procedure, shortened: as §1
Haemophilus influenzae [29] = assay: Antimicrobial activity against Beta-lactamase-positive, ampicillin-cluvulanate-resistant Haemophilus influenzae with Ile449Val, Asn526Lys substitutions in penicillin-binding protein 3 by broth microdilution method; procedure, shortened: as §1
Haemophilus influenzae [30] = assay: Antimicrobial activity against Beta-lactamase-positive, ampicillin-cluvulanate-resistant Haemophilus influenzae with Asp350Asn, Ala437Ser substitutions in penicillin-binding protein 3 by broth microdilution method; procedure, shortened: as §1

Compound	MIC50 (Haemophilus influenzae [1])	MIC90 (Haemophilus influenzae [1])	MIC50 (Haemophilus influenzae [2])	MIC90 (Haemophilus influenzae [2])	MIC50 (Haemophilus influenzae [3])	MIC90 (Haemophilus influenzae [3])	MIC50 (Haemophilus influenzae [4])	MIC90 (Haemophilus influenzae [4])	MIC50 (Haemophilus influenzae [5])	MIC90 (Haemophilus influenzae [5])	MIC (Haemophilus influenzae [6])	MIC (Haemophilus influenzae [7])	MIC (Haemophilus influenzae [8])	MIC (Haemophilus influenzae [9])	MIC (Haemophilus influenzae [10])	MIC (Haemophilus influenzae [11])	MIC (Haemophilus influenzae [12])	MIC (Haemophilus influenzae [13])	MIC (Haemophilus influenzae [14])	MIC (Haemophilus influenzae [15])	also measured
CC[C@H]1OC(=O)[C@H](C)[C@@H](O[C@H]2C[C@@](C)(OC)[C@@H](O)[C@H](C)O2)[C@H](C)[C@@H](O[C@@H]2O[C@H](C)C[C@H](N(C)C)[C@H]2O)[C@](C)(OC)C[C@@H](C)C(=O)[C@H](C)[C@@H](O)[C@]1(C)O [CLARITHROMYCIN]	8 µg/mL (≈ 10.7 µM)	16 µg/mL (≈ 21.4 µM)	8 µg/mL (≈ 10.7 µM)	16 µg/mL (≈ 21.4 µM)	8 µg/mL (≈ 10.7 µM)	16 µg/mL (≈ 21.4 µM)	8 µg/mL (≈ 10.7 µM)	32 µg/mL (≈ 42.8 µM)	8 µg/mL (≈ 10.7 µM)	16 µg/mL (≈ 21.4 µM)											
O=C(N[C@H](CO)[C@H](O)c1ccc([N+](=O)[O-])cc1)C(Cl)Cl [CHLORAMPHENICOL]	0.5 µg/mL (≈ 1.55 µM)	1 µg/mL (≈ 3.09 µM)	0.5 µg/mL (≈ 1.55 µM)	0.5 µg/mL (≈ 1.55 µM)	0.5 µg/mL (≈ 1.55 µM)	8 µg/mL (≈ 24.8 µM)	0.5 µg/mL (≈ 1.55 µM)	1 µg/mL (≈ 3.09 µM)	0.5 µg/mL (≈ 1.55 µM)	8 µg/mL (≈ 24.8 µM)											
CO/N=C(\C(=O)N[C@@H]1C(=O)N2C(C(=O)O)=C(COC(N)=O)CS[C@H]12)c1ccco1 [CEFUROXIME]	2 µg/mL (≈ 4.71 µM)	8 µg/mL (≈ 18.9 µM)	2 µg/mL (≈ 4.71 µM)	8 µg/mL (≈ 18.9 µM)	2 µg/mL (≈ 4.71 µM)	8 µg/mL (≈ 18.9 µM)	8 µg/mL (≈ 18.9 µM)	16 µg/mL (≈ 37.7 µM)	8 µg/mL (≈ 18.9 µM)	32 µg/mL (≈ 75.4 µM)	13.3 µg/mL (≈ 31.3 µM)	9.3 µg/mL (≈ 21.9 µM)	9.3 µg/mL (≈ 21.9 µM)	9.3 µg/mL (≈ 21.9 µM)	6 µg/mL (≈ 14.1 µM)	6 µg/mL (≈ 14.1 µM)	6 µg/mL (≈ 14.1 µM)	11.4 µg/mL (≈ 26.9 µM)	11.4 µg/mL (≈ 26.9 µM)	11.4 µg/mL (≈ 26.9 µM)	MIC (Haemophilus influenzae [16]): 11.4 µg/mL (≈ 26.9 µM); MIC (Haemophilus influenzae [17]): 8 µg/mL (≈ 18.9 µM); MIC (Haemophilus influenzae [18]): 13.3 µg/mL (≈ 31.3 µM); MIC (Haemophilus influenzae [19]): 2 µg/mL (≈ 4.71 µM); MIC (Haemophilus influenzae [20]): 32 µg/mL (≈ 75.4 µM); MIC (Haemophilus influenzae [21]): 2 µg/mL (≈ 4.71 µM); MIC (Haemophilus influenzae [22]): 2 µg/mL (≈ 4.71 µM); MIC (Haemophilus influenzae [23]): 11.4 µg/mL (≈ 26.9 µM); MIC (Haemophilus influenzae [24]): 11.4 µg/mL (≈ 26.9 µM); MIC (Haemophilus influenzae [25]): 11.4 µg/mL (≈ 26.9 µM); MIC (Haemophilus influenzae [26]): 6.5 µg/mL (≈ 15.3 µM); MIC (Haemophilus influenzae [27]): 6.5 µg/mL (≈ 15.3 µM); MIC (Haemophilus influenzae [28]): 6.5 µg/mL (≈ 15.3 µM); MIC (Haemophilus influenzae [29]): 4 µg/mL (≈ 9.43 µM); MIC (Haemophilus influenzae [30]): 4 µg/mL (≈ 9.43 µM)
CO/N=C(\C(=O)N[C@@H]1C(=O)N2C(C(=O)O)=C(COC(C)=O)CS[C@H]12)c1csc(N)n1 [CEFOTAXIME]	0.063 µg/mL (≈ 0.138 µM)	0.125 µg/mL (≈ 0.274 µM)	0.063 µg/mL (≈ 0.138 µM)	0.25 µg/mL (≈ 0.549 µM)	0.063 µg/mL (≈ 0.138 µM)	0.125 µg/mL (≈ 0.274 µM)	0.063 µg/mL (≈ 0.138 µM)	1 µg/mL (≈ 2.2 µM)	0.063 µg/mL (≈ 0.138 µM)	1 µg/mL (≈ 2.2 µM)	0.25 µg/mL (≈ 0.549 µM)	0.063 µg/mL (≈ 0.138 µM)	0.063 µg/mL (≈ 0.138 µM)	0.063 µg/mL (≈ 0.138 µM)	0.069 µg/mL (≈ 0.151 µM)	0.069 µg/mL (≈ 0.151 µM)	0.069 µg/mL (≈ 0.151 µM)	0.194 µg/mL (≈ 0.426 µM)	0.194 µg/mL (≈ 0.426 µM)	0.194 µg/mL (≈ 0.426 µM)	MIC (Haemophilus influenzae [16]): 0.194 µg/mL (≈ 0.426 µM); MIC (Haemophilus influenzae [17]): 0.708 µg/mL (≈ 1.55 µM); MIC (Haemophilus influenzae [18]): 1.7 µg/mL (≈ 3.73 µM); MIC (Haemophilus influenzae [19]): 0.063 µg/mL (≈ 0.138 µM); MIC (Haemophilus influenzae [20]): 0.188 µg/mL (≈ 0.413 µM); MIC (Haemophilus influenzae [21]): 0.532 µg/mL (≈ 1.17 µM); MIC (Haemophilus influenzae [22]): 0.532 µg/mL (≈ 1.17 µM); MIC (Haemophilus influenzae [23]): 0.188 µg/mL (≈ 0.413 µM); MIC (Haemophilus influenzae [24]): 0.188 µg/mL (≈ 0.413 µM); MIC (Haemophilus influenzae [25]): 0.188 µg/mL (≈ 0.413 µM); MIC (Haemophilus influenzae [26]): 0.079 µg/mL (≈ 0.173 µM); MIC (Haemophilus influenzae [27]): 0.079 µg/mL (≈ 0.173 µM); MIC (Haemophilus influenzae [28]): 0.079 µg/mL (≈ 0.173 µM); MIC (Haemophilus influenzae [29]): 0.094 µg/mL (≈ 0.206 µM); MIC (Haemophilus influenzae [30]): 0.125 µg/mL (≈ 0.274 µM)
